Measured values taken from ChEMBL document CHEMBL2151002 (J Med Chem, 2012).
The source made the active and inactive calls. The calls are words filed in the database; no cut-off is given here.

Legend:
D(3) dopamine receptor [1] = molecular target: D(3) dopamine receptor (Rattus norvegicus, UniProt P19020); experiment: Displacement of [3H]spiroperidol from rat cloned dopamine D3 receptor expressed in HEK293 cells; type: cell-based
D(2) dopamine receptor [2] = molecular target: D(2) dopamine receptor (Rattus norvegicus, UniProt P61169); experiment: Displacement of [3H]spiroperidol from rat cloned dopamine D2L receptor expressed in HEK293 cells; type: cell-based
Rattus norvegicus [3] = organism: Rattus norvegicus; experiment: Selectivity ratio of Ki for rat cloned dopamine D2L receptor to Ki for rat cloned dopamine D3 receptor
Rattus norvegicus [4] = experiment: Reversal of reserpine-induced akinesia in Sprague-Dawley rat at 10 umol/kg, sc administered 18 hrs post reserpine challenge measured for 6 hrs; type: functional, organism-based
D(2) dopamine receptor [5] = molecular target: T1, D(2) dopamine receptor (Homo sapiens, UniProt P14416); experiment: Agonist activity at human cloned dopamine D2 receptor expressed in CHO cells by [35S]GTPgammaS binding assay; type: functional, cell-based
D(2) dopamine receptor [6] = molecular target: T1, D(2) dopamine receptor; experiment: Agonist activity at human cloned dopamine D2 receptor expressed in CHO cells by [35S]GTPgammaS binding assay relative to dopamine; type: functional, cell-based
D(3) dopamine receptor [7] = molecular target: D(3) dopamine receptor (Homo sapiens, UniProt P35462); experiment: Agonist activity at human cloned dopamine D3 receptor expressed in CHO cells by [35S]GTPgammaS binding assay; type: functional, cell-based
[8] = tested on: Radical scavenging activity; experiment: Antioxidant activity assessed as DPPH radical scavenging activity; type: functional
How it was run: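 Methanolic compound solutions (20–250 µM) mixed 1:1 with 200 µM methanolic DPPH and shaken at 30 °C for 20 min. Absorbance read at 517 nm. Controls were DPPH plus methanol; methanol alone served as background. % scavenging = (A control − A sample)/A control × 100, giving IC50.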

Rattus norvegicus [9] = experiment: Reversal of reserpine-induced akinesia in Sprague-Dawley rat at 5 umol/kg, sc administered 18 hrs post reserpine challenge measured for 6 hrs; type: functional, organism-based

Chain of D(3) dopamine receptor (Rattus norvegicus, UniProt P19020) (P19020 whole entry): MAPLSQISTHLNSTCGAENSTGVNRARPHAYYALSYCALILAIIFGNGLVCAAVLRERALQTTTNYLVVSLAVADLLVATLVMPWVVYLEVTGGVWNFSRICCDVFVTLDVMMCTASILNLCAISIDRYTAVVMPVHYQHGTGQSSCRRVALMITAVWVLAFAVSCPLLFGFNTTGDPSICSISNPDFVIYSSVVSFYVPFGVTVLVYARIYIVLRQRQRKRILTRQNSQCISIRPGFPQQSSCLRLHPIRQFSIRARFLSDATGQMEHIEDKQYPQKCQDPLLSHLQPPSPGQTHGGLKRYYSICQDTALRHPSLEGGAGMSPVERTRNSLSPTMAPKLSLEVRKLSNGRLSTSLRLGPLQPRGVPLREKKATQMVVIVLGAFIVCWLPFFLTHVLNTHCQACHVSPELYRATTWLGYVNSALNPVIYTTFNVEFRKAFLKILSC
T1 sequence (P14416 whole entry): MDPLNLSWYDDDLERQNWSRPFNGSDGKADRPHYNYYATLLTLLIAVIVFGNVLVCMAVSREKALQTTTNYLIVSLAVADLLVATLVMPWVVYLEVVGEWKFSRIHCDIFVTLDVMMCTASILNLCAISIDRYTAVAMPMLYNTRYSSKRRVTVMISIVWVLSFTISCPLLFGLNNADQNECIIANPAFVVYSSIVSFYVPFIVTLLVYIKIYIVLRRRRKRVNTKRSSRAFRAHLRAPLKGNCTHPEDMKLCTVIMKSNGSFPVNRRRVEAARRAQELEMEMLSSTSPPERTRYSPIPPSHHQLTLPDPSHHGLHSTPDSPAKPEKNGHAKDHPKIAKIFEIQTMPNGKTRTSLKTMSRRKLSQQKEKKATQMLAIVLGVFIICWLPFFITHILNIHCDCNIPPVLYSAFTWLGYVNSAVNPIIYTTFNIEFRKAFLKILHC
Chain of D(2) dopamine receptor (Rattus norvegicus, UniProt P61169) (P61169 whole entry): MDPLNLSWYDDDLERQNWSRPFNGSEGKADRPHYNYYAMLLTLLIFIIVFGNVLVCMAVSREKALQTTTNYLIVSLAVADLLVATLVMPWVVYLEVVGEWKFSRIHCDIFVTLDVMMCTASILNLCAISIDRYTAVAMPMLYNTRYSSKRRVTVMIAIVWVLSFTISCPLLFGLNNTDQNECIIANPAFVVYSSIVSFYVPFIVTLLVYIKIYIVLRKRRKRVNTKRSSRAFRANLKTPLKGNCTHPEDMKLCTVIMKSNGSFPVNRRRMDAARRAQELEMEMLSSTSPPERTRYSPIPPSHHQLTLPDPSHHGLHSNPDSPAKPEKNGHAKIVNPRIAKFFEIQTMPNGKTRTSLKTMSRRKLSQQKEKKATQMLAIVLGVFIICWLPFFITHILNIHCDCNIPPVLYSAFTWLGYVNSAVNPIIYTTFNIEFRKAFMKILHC
Chain of D(3) dopamine receptor (Homo sapiens, UniProt P35462) (P35462 whole entry): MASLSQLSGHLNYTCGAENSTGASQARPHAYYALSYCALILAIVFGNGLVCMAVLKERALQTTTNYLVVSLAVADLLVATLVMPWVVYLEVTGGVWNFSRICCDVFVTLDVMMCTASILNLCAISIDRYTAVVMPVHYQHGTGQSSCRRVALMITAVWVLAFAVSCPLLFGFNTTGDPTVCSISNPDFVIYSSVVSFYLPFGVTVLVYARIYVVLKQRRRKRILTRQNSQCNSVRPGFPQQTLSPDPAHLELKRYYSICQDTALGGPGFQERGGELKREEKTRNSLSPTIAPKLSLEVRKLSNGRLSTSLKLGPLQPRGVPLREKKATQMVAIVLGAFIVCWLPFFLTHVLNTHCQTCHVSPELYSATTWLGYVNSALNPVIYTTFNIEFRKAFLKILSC

| SMILES | Ki (D(3) dopamine receptor [1]) [nM] | Ki (D(2) dopamine receptor [2]) [nM] | Ratio Ki (Rattus norvegicus [3]) | other results |
| --- | --- | --- | --- | --- |
| CCCN(CCN1CCN(C(=O)c2cc3ccccc3[nH]2)CC1)[C@@H]1CCc2nc(N)sc2C1 | 54.1 | 2560 | – | – |
| CCCN(CCN1CCN(Cc2ccc3[nH]ccc3c2)CC1)C1CCc2c(O)cccc2C1 (configuration not stated) | 4.17 | 269 | 64.5 | – |
| CCCN(CCN1CCN(C(=O)c2ccc3[nH]ccc3c2)CC1)[C@H]1CCc2nc(N)sc2C1 | 1.4 | 1030 | 736 | Activity (Rattus norvegicus [4]): inactive; EC50 (D(2) dopamine receptor [5]): 70.7 nM; Emax (D(2) dopamine receptor [6]): 107%; EC50 (D(3) dopamine receptor [7]): 0.56 nM |
| CCCN(CCN1CCN(c2nccc3ccccc23)CC1)[C@H]1CCc2nc(N)sc2C1 | – | – | 121 | EC50 (D(3) dopamine receptor [7]): 0.82 nM |
| CCCN(CCN1CCN(Cc2cc3ccccc3[nH]2)CC1)C1CCc2c(O)cccc2C1 (configuration not stated) | 5.48 | 183 | 33.4 | – |
| CCCN(CCN1CCN(c2ccc(-c3ccccc3)cc2)CC1)[C@H]1CCc2nc(N)sc2C1 | – | – | – | EC50 (D(2) dopamine receptor [5]): 33.1 nM; Emax (D(2) dopamine receptor [6]): 104%; EC50 (D(3) dopamine receptor [7]): 1.51 nM |
| CCCN(CCN1CCN(C(=O)c2cc3ccccc3[nH]2)CC1)[C@H]1CCc2nc(N)sc2C1 | 1.84 | 1070 | – | Activity (Rattus norvegicus [4]): inactive; Emax (D(2) dopamine receptor [6]): 101%; EC50 (D(3) dopamine receptor [7]): 0.26 nM |
| CCCN(CCN1CCN(Cc2c[nH]c3ccccc23)CC1)C1CCc2c(O)cccc2C1 (configuration not stated) | 3.2 | 82.1 | 25.6 | – |
| CCCN(CCN1CCN(c2ccc3[nH]ccc3c2)CC1)C1CCc2nc(N)sc2C1 (racemic) | 1.92 | 46.7 | 24.3 | Activity [8]: Dose-dependent effect; IC50 [8]: 14500 nM |
| CCCN(CCCN1CCN(C(=O)c2cc3ccccc3[nH]2)CC1)C1CCc2nc(N)sc2C1 (racemic) | 2.78 | 928 | 334 | – |
| CCCN(CCN1CCN(C(=O)c2c[nH]c3ccccc23)CC1)[C@H]1CCc2nc(N)sc2C1 | 1.09 | 902 | 828 | EC50 (D(2) dopamine receptor [5]): 86.4 nM; Emax (D(2) dopamine receptor [6]): 91.6%; EC50 (D(3) dopamine receptor [7]): 0.87 nM |
| CCCN(CCN1CCN(C(=O)c2c[nH]c3ccccc23)CC1)[C@@H]1CCc2nc(N)sc2C1 | 48.2 | 1320 | 27.3 | – |
| CCCN(CCC)CCc1cccc2c1CC(=O)N2 | – | – | – | Activity (Rattus norvegicus [9]): Active |
| CCCN(CCCCN1CCN(C(=O)c2cc3ccccc3[nH]2)CC1)C1CCc2nc(N)sc2C1 (racemic) | 1.74 | – | – | – |
| CCCN(CCN1CCN(C(=O)c2ccc3[nH]ccc3c2)CC1)[C@@H]1CCc2nc(N)sc2C1 | 52.8 | 2630 | 49.7 | – |
| CCCN(CCN1CCN(c2ccc3[nH]ccc3c2)CC1)[C@H]1CCc2nc(N)sc2C1 | 2.19 | 39 | 17.8 | Activity (Rattus norvegicus [9]): Active; EC50 (D(2) dopamine receptor [5]): 2.96 nM; Emax (D(2) dopamine receptor [6]): 107%; EC50 (D(3) dopamine receptor [7]): 1.26 nM |
| CCCN(CCN1CCN(C(=O)c2c[nH]c3ccccc23)CC1)C1CCc2nc(N)sc2C1 (racemic) | 4.17 | 1500 | 360 | Activity [8]: Dose-dependent effect |
| O=C1O[C@H]([C@@H](O)CO)C(O)=C1O [ASCORBIC ACID] | – | – | – | Activity [8]: Dose-dependent effect; IC50 [8]: 24900 nM |
| CCCN(CCN1CCN(c2ccc3[nH]ccc3c2)CC1)[C@@H]1CCc2nc(N)sc2C1 | 15.9 | 134 | 8.46 | – |
| CCCN(CCN1CCN(Cc2ccc3[nH]ccc3c2)CC1)C1CCc2nc(N)sc2C1 (configuration not stated) | 8.07 | 132 | 16.4 | – |
| CCCN(CCN1CCN(C(=O)c2cc3ccccc3[nH]2)CC1)C1CCc2nc(N)sc2C1 (racemic) | 4.59 | 852 | – | Activity [8]: Dose-dependent effect |
| CCCN(CCN1CCN(c2ccc3[nH]ccc3c2)CC1)C1CCc2c(O)cccc2C1 (configuration not stated) | 10.4 | 76.4 | 7.3 | – |
| CCCN(CCN1CCN(C(=O)c2ccc3[nH]ccc3c2)CC1)C1CCc2nc(N)sc2C1 (racemic) | 4.1 | 1240 | 303 | Activity [8]: Dose-dependent effect |
| CCCN(CCN1CCN(C(=O)c2c[nH]c3ccc(O)cc23)CC1)C1CCc2nc(N)sc2C1 (configuration not stated) | 16.8 | 1080 | 64.2 | – |
